The molecules below were run on T1, OR2W1. Details: stereoisomer not certain.
T1 sequence (whole entry): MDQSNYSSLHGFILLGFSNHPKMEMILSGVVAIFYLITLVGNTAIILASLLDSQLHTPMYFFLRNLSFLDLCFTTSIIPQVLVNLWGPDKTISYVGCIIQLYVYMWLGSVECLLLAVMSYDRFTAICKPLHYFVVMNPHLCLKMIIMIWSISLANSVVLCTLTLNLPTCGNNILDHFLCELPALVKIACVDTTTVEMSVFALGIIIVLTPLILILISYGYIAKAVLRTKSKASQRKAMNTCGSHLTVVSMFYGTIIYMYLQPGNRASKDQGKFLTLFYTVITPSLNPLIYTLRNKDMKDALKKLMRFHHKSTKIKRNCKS
Method in brief: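 Values were gathered from published papers (main text and supplementary material), with extra details requested from the original authors when needed, and checked for typos and inconsistencies. Each receptor–molecule pair is called responsive (active) if the original authors judged the measured signal statistically different from baseline, and non-responsive (inactive) otherwise. Assay methods varied by source, often transient mammalian cell-line luciferase assays. Recorded details include cell line, G-protein, co-transfected protein and tags.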

Structure (SMILES)	odorant receptor agonist call
C=CC(=O)CCCCC	active
CC1=CCC(C(C)(C)S)CC1 (stereo not drawn)	inactive
CC(=O)OCCC(C)C	active
CCCSSCCC	inactive
CC(C)(S)CCOC=O	active
C=CC(=C)CCC=C(C)C	active
CSCc1ccco1	active
COc1ccc(C)cc1O	inactive
CCCCCC=CC=O	inactive
CCCC(S)CCO (stereo not drawn)	inactive
OCCCc1ccccc1	active
CCc1ccc(O)cc1	active
CCCCCc1ccccn1	active
CCOC(=O)CCSC	active
c1coc(CSSCc2ccco2)c1	active
CC(=O)OCCc1ccccc1	active
CC(S)c1ccccc1 (stereo not drawn)	active

Structure (SMILES)	odorant receptor agonist call
CCCCCC(C)O (stereo not drawn)	active
SCCc1ccccc1	active
CCc1cccc(O)c1	inactive
CCOC(=O)C(C)C	inactive
CCOC(=O)C(C)CC (stereo not drawn)	inactive
CSSCc1ccco1	active
CC(=O)c1cnccn1	inactive
CC(=O)c1ccc(C)cc1	active
OCCc1ccccc1	inactive
CC(=O)OCC=Cc1ccccc1	active
CCCCCCOC(C)=O	active
CCCCC1OC(=O)CC1C (stereo not drawn)	active
CCCCCCCC(C)=O	active
CCOC(=O)c1ccccc1	active
CCCC(=O)OCC	active
CCCCCCC1CCC(=O)O1 (stereo not drawn)	active

From the M2OR odorant receptor database
